Data set [1] has as its system Mus musculus. Kind of data set: Compound was evaluated for antitumor efficacy at optimum dose in mice against B16 melanoma cells at q4d 5,9,13 days (intraperitoneal); Inactive. It is filed as functional, organism-based.
Data set [2] relates to L1210. Kind of data set: Compound was evaluated for drug concentration for 50% inhibition of actively growing L1210 cells in culture for the inhibition of incorporation of [3H]thymidine in the DNA. Format: functional. As to conditions: Mus musculus, read-out: ED50 (the source's name). An outline of the steps:
(§1)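 Actively growing L1210 leukemia cells in culture; incorporation of [3H]thymidine into DNA or [3H]uridine into RNA measured. ED50 is the drug concentration giving 50% inhibition of incorporation. Drugs dissolved in Me2SO first, then diluted to 1% Me2SO final.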

A short description of data set [3]: Stabilization of helical DNA toward thermal denaturation (delta Tm) was determined. It is filed as ADME. In short, it runs like this: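 Calf thymus DNA thermal denaturation. Drug at 5.2 × 10^-6 M and DNA (P) at 5.2 × 10^-5 M in 0.01 M phosphate buffer, pH 7, with 10^-5 M EDTA and 5% Me2SO. ΔTm = Tm of DNA-drug complex minus Tm of DNA alone. Values ≤1 are taken as insignificant binding.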

Data set [4] has as its system Mus musculus. Briefly: Compound was evaluated for antitumor efficacy at optimum dose in mice against B16 melanoma cells at 0.0063 mg/Kg dose on day 1 (intraperitoneal). It is filed as functional.
Data set [5] relates to L1210. Briefly: Compound was evaluated for drug concentration for 50% inhibition of actively growing L1210 cells in culture for the inhibition of incorporation of [3H]uridine in the RNA. It is filed as functional. The settings on record: Mus musculus, read-out: ED50 (the source's name). In short, it runs like this:
as §1

The nature of data set [6]: Partition coefficient was determined in octanol-phosphate at pH 6.0. It is filed as physicochemical. As to conditions: octanol/phosphate buffer. In short, it runs like this: (§2)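 Octanol/buffer partitioning used phosphate buffer at pH 7.4, 6.5 or 6.0 and citrate buffer at pH 4.0. Phases were separated by centrifugation at 2000 rpm for 5 min. Concentration in one phase was read by UV absorbance at 235.5 nm in 1-cm cells, and the other phase was obtained by difference. Determinations were in duplicate at 2 or 3 octanol-buffer ratios (1:10 to 1:50). Log P = log(organic/aqueous concentration).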

For data set [7], the system named is Mus musculus. Kind of data set: Compound was evaluated for antitumor efficacy at optimum dose in mice against P388 leukemic cells at 2 mg/kg q4d 5,9,13 days (intraperitoneal). It is filed as functional. In short, it runs like this: (§3)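 Mouse survival screens were run by NCI protocols, with intraperitoneal dosing on the schedule given. Efficacy is % T/C, the average survival time of treated mice divided by that of control mice, at the optimal dose.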

Data set [8] concerns L1210. Kind of data set: Compound was evaluated for drug concentration for 50% inhibition of actively growing L1210 cells in culture for the inhibition of incorporation of [3H]uridine in the RNA(isomeric ratio A/B/C = 28:69:0). It is filed as functional. The settings on record: Mus musculus, read-out: ED50 (the source's name). An outline of the steps: (§4)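 Actively growing L1210 cells in culture. Drug was dissolved in Me2SO and diluted to 1% Me2SO final. The read-out is [3H]thymidine incorporation into DNA or [3H]uridine incorporation into RNA. ED50 is the drug concentration giving 50% inhibition of incorporation.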

Data set [9] concerns L1210. Kind of data set: Compound was evaluated for drug concentration for 50% inhibition of actively growing L1210 cells in culture for the inhibition of incorporation of [3H]thymidine in the DNA(isomeric ratio A/B/C = 7:0:92). It is filed as functional. As to conditions: Mus musculus, read-out: ED50 (the source's name). In short, it runs like this: as §4
The test system of data set [10] is Mus musculus. Briefly: Compound was evaluated for antitumor efficacy at optimum dose in mice aagainst B16 melanoma cells at 0.0625 mg/Kg day 1 (intraperitoneal). It is filed as functional. The settings on record: in the assay text read “0.625 mg/Kg” for “0.0625 mg/Kg”. In short, it runs like this: as §3
The nature of data set [11]: Partition coefficient was determined in octanol-citrate at pH 4.0. The settings on record: octanol/citrate buffer.
For data set [12], the system named is L1210. Kind of data set: Compound was evaluated for drug concentration for 50% inhibition of actively growing L1210 cells in culture for the inhibition of incorporation of [3H]thymidine in the DNA(isomeric ratio A/B/C = 28:69:0). Format: functional. As to conditions: Mus musculus, read-out: ED50 (the source's name). An outline of the steps: as §4
For data set [13], the system named is L1210. Briefly: Compound was evaluated for drug concentration for 50% inhibition of actively growing L1210 cells in culture for the inhibition of incorporation of [3H]thymidine in the DNA(isomeric ratio A/B/C = 2:91:7). The settings on record: Mus musculus, read-out: ED50 (the source's name). It is filed as functional. In short, it runs like this:
as §4

The subject of data set [14] is Nucleic Acid. Briefly: Stabilization of helical DNA toward thermal denaturation (delta Tm) was determined (isomeric ratio A/B/C = 2:91:7). It is filed as nucleic-acid assay. In short, it runs like this: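 Thermal denaturation of calf thymus DNA (5.2 × 10^-5 M P) with drug at 5.2 × 10^-6 M. Buffer was 0.01 M phosphate pH 7 with 10^-5 M EDTA and 5% Me2SO. ΔTm = Tm of the DNA-drug complex minus Tm of DNA alone. Values ≤1 are taken as insignificant binding.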

The test system of data set [15] is L1210. Briefly: Compound was evaluated for drug concentration for 50% inhibition of actively growing L1210 cells in culture for the inhibition of incorporation of [3H]uridine in the RNA(isomeric ratio A/B/C = 7:0:92). Format: functional. As to conditions: Mus musculus, read-out: ED50 (the source's name). In short, it runs like this:
as §4

Data set [16] has as its system Mus musculus. Briefly: Compound was evaluated for antitumor efficacy at optimum dose in mice against P388 leukemic cells at 1.25 mg/Kg day 1 (intraperitoneal). It is filed as functional. In short, it runs like this: as §3
Data set [17] in a line: Stabilization of helical DNA toward thermal denaturation (delta Tm) was determined (isomeric ratio A/B/C = 7:0:92). Format: ADME.
Data set [18] relates to Mus musculus. Briefly: Compound was evaluated for antitumor efficacy at optimum dose in mice against B16 melanoma cells at 2.5 mg/kg on q4d 1,5,9 days (intravenous).
Data set [19] can be described thus: Stabilization of helical DNA toward thermal denaturation (delta Tm) was determined (isomeric ratio A/B/C = 28:69:0). Format: ADME.
Data set [20] deals with L1210. Briefly: Compound was evaluated for drug concentration for 50% inhibition of actively growing L1210 cells in culture for the inhibition of incorporation of [3H]uridine in the RNA(isomeric ratio A/B/C = 2:91:7). It is filed as functional. As to conditions: Mus musculus, read-out: ED50 (the source's name). An outline of the steps:
as §4

A short description of data set [21]: Partition coefficient was determined in octanol-phosphate at pH 6.5. Format: physicochemical. As to conditions: octanol/phosphate buffer. An outline of the steps:
as §2

Data set [22] can be described thus: Partition coefficient was determined in octanol-phosphate at pH 7.4. It is filed as physicochemical. The settings on record: octanol/phosphate buffer. An outline of the steps: as §2
Data set [23] relates to Mus musculus. Briefly: Compound was evaluated for antitumor efficacy at optimum dose in mice against B16 melanoma cells at 10 mg/Kg on q4d 1,5,9 days (intravenous).
The subject of data set [24] is Mus musculus. Kind of data set: Compound was evaluated for antitumor efficacy at optimum dose in mice against P388 leukemic cells at 8 mg/Kg on q4d 5,9,13 days (intraperitoneal). Format: functional. In short, it runs like this:
as §3

Data set [25] has as its system Mus musculus. Briefly: Compound was evaluated for antitumor efficacy at optimum dose in mice against P388 leukemic cells at 7.5 mg/Kg day 1 (intraperitoneal). Format: functional. In short, it runs like this: as §3
The subject of data set [26] is Mus musculus. Briefly: Compound was evaluated for antitumor efficacy at optimum dose in mice aagainst B16 melanoma cells at 7.5 mg/Kgon day 1 (intraperitoneal). Format: functional. In short, it runs like this:
as §3

A short description of data set [27]: Stabilization of helical DNA toward thermal denaturation (delta Tm) was determined (isomeric ratio A/B = 76:12). It is filed as ADME.
The test system of data set [28] is L1210. Briefly: Compound was evaluated for drug concentration for 50% inhibition of actively growing L1210 cells in culture for the inhibition of incorporation of [3H]thymidine in the DNA(isomeric ratio A/B = 4:91). It is filed as functional. The settings on record: Mus musculus, read-out: ED50 (the source's name). An outline of the steps: as §4
Data set [29] deals with L1210. Kind of data set: Compound was evaluated for drug concentration for 50% inhibition of actively growing L1210 cells in culture for the inhibition of incorporation of [3H]uridine in the RNAisomeric ratio A/B = 4:91). Format: functional. As to conditions: Mus musculus, read-out: ED50 (the source's name). In short, it runs like this:
as §4

Data set [30] concerns L1210. Kind of data set: Compound was evaluated for drug concentration for 50% inhibition of actively growing L1210 cells in culture for the inhibition of incorporation of [3H]uridine in the RNA(isomeric ratio A/B = 76:12). It is filed as functional. The settings on record: Mus musculus, read-out: ED50 (the source's name). An outline of the steps: as §4
For data set [31], the system named is L1210. Kind of data set: Compound was evaluated for drug concentration for 50% inhibition of actively growing L1210 cells in culture for the inhibition of incorporation of [3H]thymidine in the DNA(isomeric ratio A/B = 76:12). The settings on record: Mus musculus, read-out: ED50 (the source's name). It is filed as functional. In short, it runs like this: as §4

Data set [32] in a line: Stabilization of helical DNA toward thermal denaturation (delta Tm) was determined (isomeric ratio A/B = 4:91). Format: ADME.

The source made the active and inactive calls. The rule behind the calls is not given here.

As to `COc1cccc2c1C(=O)c1c(O)c3c(c(O)c1C2=O)C[C@@](O)(C(=O)CO)C[C@@H]3OC1CC(N2CCOCC2C#N)C(O)C(C)O1` (some centres undefined), the T/C result in [1] was “inactive”. The EC50 in data set [2] was 3 nM; in data set [5], 0.53 nM. Further, the “Delta Tm” value in [3] is given as 8.7. The T/C entry in data set [4] was “>=138%”.

As to `COc1cccc2c1C(=O)c1c(O)c3c(c(O)c1C2=O)C[C@@](O)(C(=O)CO)C[C@@H]3OC1CC2C(OC3COCC(C#N)N32)C(C)O1` (some centres undefined), the logD was determined as 2.4 in data set [6], 2.24 in data set [11], 2.29 in [21] and 2.41 in data set [22]. Besides, the T/C in data set [7] is recorded as 135%; in data set [10] it was “>=153%”; in data set [16], 150%; in data set [18], 141%. Besides, the EC50 in data set [8] worked out at 220 nM; in data set [9] it was 25000 nM; in data set [12] it was 550 nM; in data set [13], 1400 nM; in [15], 2000 nM; in [20], 790 nM. In addition, the ΔTm in data set [14] was 12.2. The results for the “Delta Tm” value in [17] and in [19] were 2.6 and 12.8, respectively.

As to `COc1cccc2c1C(=O)c1c(O)c3c(c(O)c1C2=O)C[C@@](O)(C(=O)CO)C[C@@H]3O[C@H]1C[C@H](N)[C@H](O)[C@H](C)O1` [DOXORUBICIN], the T/C in data set [23] is recorded as 206%; in [24], 160%; in data set [25], 252%; in data set [26], 192%. Also, the EC50 in data set [2] turned out to be 1600 nM; in [5], 580 nM. In addition, the “Delta Tm” value in data set [3] was 12.8.

For the molecule `COc1cccc2c1C(=O)c1c(O)c3c(c(O)c1C2=O)C[C@@](O)(C(C)=O)C[C@@H]3OC1CC2C(OC3COCC(C#N)N32)C(C)O1` (some centres undefined), the “Delta Tm” value stood at 5 in data set [27] and 8.3 in data set [32]. Moreover, the EC50 is 1950 nM in data set [28], 840 nM in data set [29], 220 nM in data set [30] and 420 nM in data set [31].

Turning to `COc1cccc2c1C(=O)c1c(O)c3c(c(O)c1C2=O)C[C@@](O)(C(=O)CO)C[C@@H]3OC1CC(N2CCOCC2)C(O)C(C)O1` (some centres undefined), the logD in data set [6] is 0.96; in data set [11], -1.1; in data set [21] it was 1.42; in data set [22], 1.73.

One may read the T/C as the ratio of treated to control. For orientation: logD means lipophilicity at a set pH, counting ionised and neutral species. A low value points to a more hydrophilic compound.

(Values after ChEMBL document CHEMBL1123308 (J Med Chem, 1986).)
